According to ChEMBL document CHEMBL3853270, “Influence of Birch Bark Triterpenes on Keratinocytes and Fibroblasts from Diabetic and Nondiabetic Donors” (2016):
Activity calls are given as the source filed them. No cut-off for these calls is given here.

Key:
Format in all cases: functional
Keratinocyte [1] = assay: Effect on growth factor related gene expression in non-diabetic adult human primary keratinocytes assessed as VEGFA mRNA levels at 1.96 uM after 6 hrs by qPCR analysis
Summary of the method: (§1)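 Primary human keratinocytes (nondiabetic young or adult, diabetic adult donors) were exposed to compound for 6 h, with 0.1% DMSO as solvent control. Total RNA came from 400 000 cells per sample and was assayed on a Fluidigm Biomark high-throughput qPCR chip. Results are fold change vs solvent control, from 2−4 independent experiments on two donors per group, with SD. Groups were compared by one-way ANOVA with Bonferroni post-test.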

Fibroblast [2] = assay: Effect on antiinflammatory related gene expression in diabetic adult human primary fibroblasts assessed as SOCS3 mRNA levels at 9.81 uM after 6 hrs by qPCR analysis
Summary of the method: (§2)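 Primary dermal fibroblasts from one nondiabetic young, one nondiabetic adult and one diabetic adult donor; 320 000 cells per sample, 6 h at 1.96 or 9.81 μM. RNA measured on a high-throughput qPCR chip. Fold change versus 0.1% DMSO control, four independent experiments, SD, one-way ANOVA with Bonferroni post-test.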

Fibroblast [3] = assay: Effect on pro-inflammatory related gene expression in non-diabetic young human primary fibroblasts assessed as IL6 mRNA levels at 1.96 uM after 6 hrs by qPCR analysis
Fibroblast [4] = assay: Effect on growth factor related gene expression in non-diabetic adult human primary fibroblasts assessed as GDF15 mRNA levels at 1.96 uM after 6 hrs by qPCR analysis
Summary of the method: (§3)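 Primary human dermal fibroblasts (young or adult nondiabetic, adult diabetic donor) were treated for 6 h against a 0.1% DMSO solvent control. RNA from 320 000 cells per sample was measured by Fluidigm Biomark high-throughput qPCR. Values are fold change relative to solvent control, from four independent experiments, with SD. One-way ANOVA with Bonferroni post-test was applied.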

Keratinocyte [5] = assay: Effect on pro-inflammatory related gene expression in non-diabetic adult human primary keratinocytes assessed as TNF mRNA levels at 1.96 uM after 6 hrs by qPCR analysis
Keratinocyte [6] = assay: Effect on pro-inflammatory related gene expression in diabetic adult human primary keratinocytes assessed as TNF mRNA levels at 1.96 uM after 6 hrs by qPCR analysis
Fibroblast [7] = assay: Effect on antiinflammatory related gene expression in non-diabetic adult human primary fibroblasts assessed as SOCS3 mRNA levels at 1.96 uM after 6 hrs by qPCR analysis; summary of the method: as §2
Fibroblast [8] = assay: Effect on antioxidant related gene expression in non-diabetic adult human primary fibroblasts assessed as SOD2 mRNA levels at 9.81 uM after 6 hrs by qPCR analysis
Fibroblast [9] = assay: Effect on antiinflammatory related gene expression in non-diabetic young human primary fibroblasts assessed as SOCS3 mRNA levels at 1.96 uM after 6 hrs by qPCR analysis; summary of the method: as §2
Fibroblast [10] = assay: Effect on adhesion molecules related gene expression in non-diabetic adult human primary fibroblasts assessed as ICAM1 mRNA levels at 9.81 uM after 6 hrs by qPCR analysis
Summary of the method: (§4)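 Dermal fibroblasts from nondiabetic adult and diabetic adult donors, exposed for 6 h at 1.96 or 9.81 μM. ICAM-1 and VCAM-1 mRNA measured by standard qRT-PCR, n = 3. Fold change versus 0.1% DMSO control, SD, one-way ANOVA with Bonferroni post-test.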

Fibroblast [11] = assay: Effect on adhesion molecules related gene expression in diabetic adult human primary fibroblasts assessed as ICAM1 mRNA levels at 1.96 uM after 6 hrs by qPCR analysis; summary of the method: as §4
Keratinocyte [12] = assay: Effect on growth factor related gene expression in non-diabetic young human primary keratinocytes assessed as VEGFA mRNA levels at 9.81 uM after 6 hrs by qPCR analysis; summary of the method: as §1
Fibroblast [13] = assay: Effect on actin cytoskeleton in human non-diabetic primary fibroblasts assessed as formation of thin elongated cellular body at 10 nM after 2 hrs in presence of p-38 MAPK inhibitor LN 950 by rhodamine phalloidin-staining based fluorescence microscopic analysis
Summary of the method: (§5)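 Subconfluent cells on glass coverslips, collagen type I coated for fibroblasts; keratinocytes starved 2 days before stimulation. Exposure 2 h, then rhodamine-phalloidin staining (1:25 in PBS) and fluorescence microscopy. Controls were DMSO as solvent and PDGF (fibroblasts) or CNF1 (keratinocytes). Where used, p38-MAPK inhibitor LN 950 (100 nM) was added 30 min beforehand.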

Keratinocyte [14] = assay: Effect on pro-inflammatory related gene expression in diabetic adult human primary keratinocytes assessed as IL1R1 mRNA levels at 1.96 uM after 6 hrs by qPCR analysis
Keratinocyte [15] = assay: Effect on ECM related gene expression in non-diabetic young human primary keratinocytes assessed as FBN1 mRNA levels at 1.96 uM after 6 hrs by qPCR analysis
Summary of the method: (§6)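 Primary keratinocytes from nondiabetic young and adult and diabetic adult donors; 400 000 cells per sample, 6 h exposure at 1.96 or 9.81 μM. RNA extracted and read on a high-throughput qPCR chip. Results are fold change versus 0.1% DMSO solvent control from 5−7 independent experiments over two donors per group, SD, one-way ANOVA with Bonferroni post-test.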

Keratinocyte [16] = assay: Effect on AQP3 mRNA expression levels in diabetic adult human primary keratinocytes at 9.81 uM after 6 hrs by qPCR analysis; summary of the method: as §6
Keratinocyte [17] = assay: Effect on pro-inflammatory related gene expression in non-diabetic young human primary keratinocytes assessed as TNF mRNA levels at 1.96 uM after 6 hrs by qPCR analysis
Keratinocyte [18] = assay: Effect on AQP3 mRNA expression levels in diabetic adult human primary keratinocytes at 1.96 uM after 6 hrs by qPCR analysis; summary of the method: as §6
[19] = Effect on wound healing activity in diabetic adult human primary keratinocytes assessed as upregulation of RANTES protein levels at 1.96 uM after 24 hrs by bead-based suspension array analysis; conditions: Keratinocyte
Keratinocyte [20] = assay: Effect on chemokines related gene expression in non-diabetic adult human primary keratinocytes assessed as IL8 mRNA levels at 1.96 uM after 6 hrs by qPCR analysis
Fibroblast [21] = assay: Effect on pro-inflammatory related gene expression in non-diabetic young human primary fibroblasts assessed as IL6 mRNA levels at 9.81 uM after 6 hrs by qPCR analysis
Fibroblast [22] = assay: Effect on adhesion molecules related gene expression in non-diabetic adult human primary fibroblasts assessed as VCAM1 mRNA levels at 1.96 uM after 6 hrs by qPCR analysis; summary of the method: as §4
Keratinocyte [23] = assay: Effect on actin cytoskeleton in human diabetic primary keratinocytes assessed as formation of cellular protrusions at 10 nM after 2 hrs by rhodamine phalloidin-staining based fluorescence microscopic analysis; summary of the method: as §5
Keratinocyte [24] = assay: Effect on chemokines related gene expression in diabetic adult human primary keratinocytes assessed as IL8 mRNA levels at 9.81 uM after 6 hrs by qPCR analysis
Fibroblast [25] = assay: Effect on growth factors related gene expression in non-diabetic adult human primary fibroblasts assessed as FGF2 mRNA levels at 9.81 uM after 6 hrs by qPCR analysis; summary of the method: as §3
Keratinocyte [26] = assay: Effect on pro-inflammatory related gene expression in non-diabetic young human primary keratinocytes assessed as PTGS2 mRNA levels at 1.96 uM after 6 hrs by qPCR analysis
Fibroblast [27] = assay: Effect on antioxidant related gene expression in non-diabetic adult human primary fibroblasts assessed as NFE2L2 mRNA levels at 1.96 uM after 6 hrs by qPCR analysis

## C=C(C)[C@@H]1CC[C@]2(CO)CC[C@]3(C)[C@H](CC[C@@H]4[C@@]5(C)CC[C@H](O)C(C)(C)[C@@H]5CC[C@]43C)[C@@H]12 [BETULIN]
Keratinocyte [1]
  fold change (FC): 1.3
Fibroblast [2]
  fold change (FC): 1.4
Fibroblast [3]
  fold change (FC): 45
Fibroblast [4]
  fold change (FC): 2.1
Keratinocyte [5]
  fold change (FC): 3.8
Keratinocyte [6]
  fold change (FC): 5.3
Fibroblast [7]
  fold change (FC): 24.4
Fibroblast [8]
  fold change (FC): 18
Fibroblast [9]
  fold change (FC): 3
Fibroblast [10]
  fold change (FC): 152
Fibroblast [11]
  fold change (FC): 6.3
Keratinocyte [12]
  fold change (FC): 1.4
Fibroblast [13]
  Activity: Active
Keratinocyte [14]
  fold change (FC): 0.8
Keratinocyte [15]
  fold change (FC): 1.8
Keratinocyte [16]
  fold change (FC): 0.8
Keratinocyte [17]
  fold change (FC): 4.5
Keratinocyte [18]
  fold change (FC): 0.8
[19]
  Activity: Active
Keratinocyte [20]
  fold change (FC): 24.2
Fibroblast [21]
  fold change (FC): 55
Fibroblast [22]
  fold change (FC): 63
Keratinocyte [23]
  Activity: Active
Keratinocyte [24]
  fold change (FC): 56
Fibroblast [25]
  fold change (FC): 3.4
Keratinocyte [26]
  fold change (FC): 1.4
Fibroblast [27]
  fold change (FC): 1.3
